The source made the active and inactive calls. The calls are words filed in the database; no cut-off is given here.

The nature of data set [1]: Cmax in human. It is filed as ADME.
Data set [2] in a line: Inhibition of SARS-CoV-2 3CL protease expressed in Escherichia coli BL21 DE3 using 2-aminobenzoyl-SVTLQSG-Tyr(NO2)-R as substrate preincubated with substrate for 15 mins followed by compound addition and measured after 1 hr by FRET assay. The arrangement: species or system Severe acute respiratory syndrome coronavirus 2.
The nature of data set [3]: Cytotoxicity against African green monkey Vero E6 cells assessed as maximum non-toxic concentration after 6 hrs by MTT assay. It is filed as cell-based. Particulars: chlorocebus aethiops. An outline of the steps: (§1)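 Vero E6 or LR7 cells seeded at 1×10^4/well were grown 24 h in DMEM with 10% FBS at 37 °C and 5% CO2. Serial drug dilutions (0–500 µM) were added for 6 h (legend) or 8 h (methods). Viability was normalized to the 0.1% DMSO control.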
(In general: Tetrazolium assays rely on reduction of a dye to a coloured formazan, in cell work by metabolically active cells.)

Data set [4] can be described thus: Cytotoxicity against mouse LR7 cells assessed as maximum non-toxic concentration after 6 hrs by MTT assay. It is filed as cell-based. An outline of the steps: as §1
Data set [5] has as its system Murine hepatitis virus. As to the kind of experiment: Antiviral activity against MHV-A59 infected in LR7 cells assessed as reduction in N protein production at 40 uM treated 2 hrs after post viral infection and measured after 6 hrs by Western blot analysis relative to control. Format: functional. Also on record: scale not given: the % may be the effect or the level left. An outline of the steps: (§2)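 LR7 cells (1×10^5/well) infected with MHV A59 at MOI 1 for 1 h, washed, then held in DMEM with 2% FBS. Compound (4 nM–40 µM, tenfold steps) was added at 2 h p.i. and cells were harvested at 8 h p.i. Western blot probed for MHV N protein, normalized to GAPDH and expressed relative to the 0.1% DMSO control. Mock and 400 nM bafilomycin A1 served as controls. ≥3 independent experiments.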
(In general: In western blotting, separated proteins are transferred to a membrane and probed.)

The subject of data set [6] is Murine hepatitis virus. As to the kind of experiment: Antiviral activity against MHV-A59 infected in LR7 cells assessed as reduction in number of infected cells at 40 uM treated 2 hrs after post viral infection and measured after 6 hrs by DAPI staining based immunofluorescence analysis relative to control. Format: functional. The arrangement: scale not given: the % may be the effect or the level left. An outline of the steps:
(§3)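 MHV A59 infection of LR7 cells on coverslips at MOI 1. Compound (4 nM–40 µM, tenfold dilutions) was added 2 h p.i. and cells were fixed at 8 h p.i. with 4% paraformaldehyde. Cells were permeabilized with 0.2% Triton X-100 and stained with anti-nsp2/nsp3 antiserum, an Alexa-488 secondary and DAPI. nsp2/nsp3-positive cells were counted by confocal microscopy relative to the DMSO control. ≥3 independent experiments.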

Data set [7] relates to Murine hepatitis virus. The experiment in a line: Antiviral activity against MHV-A59 infected in LR7 cells assessed as reduction in N protein production at 4 nM treated 2 hrs post viral infection and measured after 6 hrs by Western blot analysis. It is filed as functional. The arrangement: scale not given: the % may be the effect or the level left. An outline of the steps: as §2

Data set [8] deals with Murine hepatitis virus. As to the kind of experiment: Antiviral activity against MHV-A59 infected in LR7 cells assessed as reduction in number of infected cells at 40 nM treated 2 hrs post viral infection and measured after 6 hrs by immunofluorescence analysis. Format: functional. The arrangement: scale not given: the % may be the effect or the level left. An outline of the steps:
as §3

Data set [9] has as its system Murine hepatitis virus. The experiment in a line: Antiviral activity against MHV-A59 infected in […] cells assessed as reduction in viral gene expression at 100 uM treated 2 hrs post viral infection and measured after 6 hrs by RT-PCR analysis. It is filed as functional, organism-based.
Data set [10] concerns Murine hepatitis virus. The experiment in a line: Antiviral activity against MHV-A59 infected in Vero E6 cells assessed as reduction in viral gene expression at 10 uM treated 2 hrs post viral infection and measured after 6 hrs by RT-PCR analysis. Format: functional. Also on record: scale not given: the % may be the effect or the level left.
Data set [11] concerns Murine hepatitis virus. The experiment in a line: Antiviral activity against MHV-A59 infected in LR7 cells assessed as reduction in N protein production measured after 6 hrs by Western blot analysis relative to control. It is filed as functional, organism-based. Particulars: dose 0.004-40 µM. An outline of the steps: as §2
Data set [12] relates to Murine hepatitis virus. The experiment in a line: Antiviral activity against MHV-A59 infected in LR7 cells assessed as reduction in N protein production at 400 nM treated 2 hrs after post viral infection and measured after 6 hrs by Western blot analysis. It is filed as functional, organism-based. An outline of the steps: as §2
The test system of data set [13] is Murine hepatitis virus. As to the kind of experiment: Antiviral activity against MHV-A59 infected in LR7 cells assessed as reduction in number of infected cells at 400 nM treated 2 hrs after post viral infection and measured after 6 hrs by DAPI staining based immunofluorescence analysis. It is filed as functional, organism-based. An outline of the steps: as §3

The test system of data set [14] is Severe acute respiratory syndrome coronavirus 2. As to the kind of experiment: Inhibition of SARS-CoV-2 3CL protease expressed in Escherichia coli BL21 DE3 at 200 uM using 2-aminobenzoyl-SVTLQSG-Tyr(NO2)-R as substrate preincubated with substrate for 15 mins followed by compound addition and measured after 1 hr by FRET assay relative to control.

A word on the Cmax: it is the maximum level reached in the sampled fluid or tissue. One may read the IC50 as the midpoint of a concentration-inhibition curve. `CC(C)(C)NC(=O)N[C@H](C(=O)N1C[C@H]2[C@@H]([C@H]1C(=O)NC(CC1CCC1)C(=O)C(N)=O)C2(C)C)C(C)(C)C` (some centres undefined) [BOCEPREVIR]: the Cmax in [1] was 1720 ng/mL. The compound also returned an IC50 in [2] of 1.59 µM. Besides, the MNTC at 6 h in [3] and in data set [4] was 72.5 µM in each case. The Activity in [5] is 90%; in [6], 75%; in data set [7] it was 40%; in data set [8] it was 25%; in [10] it was 50%; in data set [11], “Dose-dependent effect”. Also, the outcome in data set [9] was Active.
With `CO/C1=C\C(C)=C\[C@@H](C)[C@@H](O)[C@@H](C)C/C(C)=C/C=C/[C@H](OC)[C@@H]([C@@H](C)[C@@H](O)[C@H](C)[C@@]2(O)C[C@@H](O)[C@H](C)[C@@H](C(C)C)O2)OC1=O`, the result in data set [12] and in data set [13] was Active.
Usually inhibition stands for how much of the control response was suppressed. For the compound `CCC[C@H](NC(=O)[C@@H]1[C@H]2CCC[C@H]2CN1C(=O)[C@@H](NC(=O)[C@@H](NC(=O)c1cnccn1)C1CCCCC1)C(C)(C)C)C(=O)C(=O)NC1CC1` [TELAPREVIR], the IC50 in data set [2] worked out at 55.7 µM. The compound also displayed an inhibition in [14] of 100%. The MNTC at 6 h in data set [3] and in [4] was 72.5 µM in each case. For the same compound, the result in data set [5] and in data set [6] was inactive.

For the origin of these results see ChEMBL document CHEMBL4732021, “Repurposing the HCV NS3-4A protease drug boceprevir as COVID-19 therapeutics” (RSC Med Chem, 2021).
